The text below walks through data of ChEMBL document CHEMBL1121711, “Novel peptidoaminobenzophenones, terminal N-substituted peptidoaminobenzophenones, and N-(acylglycyl)aminobenzophenones as open-ring derivatives of benzodiazepines” (J Med Chem, 1981).

Data set [1] in a line: Acute toxicity expressed as LD50 in mice after oral administration. The format is organism-based. The following applies: mouse, in vivo. The method, boiled down:
(§1)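 Mice dosed orally as a suspension in aqueous arabic gum, groups of one to three animals; acute toxicity judged on day 7 after dosing. Values for the three reference benzodiazepines derived by the probit method.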

Data set [2] has as its system Mus musculus. The data set is described as follows: Muscle relaxation activity using the rotarod performance test in mice by oral administration. Type of data set: functional. The method, boiled down: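 Groups of five mice dosed orally with compound suspended in aqueous arabic gum. At 60 min post-dose each mouse placed on a 3 cm diameter wooden rod turning at 5 rpm; falls within 2 min counted. ED50 estimated graphically.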
A general note: In the rotarod test animals must keep their balance on a rotating rod.

For data set [3], the system named is Mus musculus. The data set is described as follows: Antagonism of pentylenetetrazole-induced convulsion in mice by oral administration. Type of data set: functional. A digest of the protocol:
(§2)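 Compounds given orally as an aqueous arabic gum suspension to groups of five mice; 60 min after dosing, pentylenetetrazole 125 mg/kg given subcutaneously. Animals observed 2 h for convulsion and death; dose protecting 50% (ED50) estimated graphically.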

Data set [4] in a line: Acute toxicity of compound expressed as LD50 was measured in mice after oral administration. The format is organism-based. To be noted: mouse, in vivo. A digest of the protocol: as §1
Data set [5] has as its system Mus musculus. The data set is described as follows: Compound was tested for antagonism of pentylenetetrazole-induced convulsion in mice by oral administration. The format is functional. The method, boiled down: as §2

Compound `CCCC(=O)NCC(=O)N(C)c1ccc(Cl)cc1C(=O)c1ccccc1Cl` returned a 50% lethal dose (LD50) in data set [1] above 1000 mg/kg. In addition, the ED50 in the data set on Mus musculus [2] worked out at 55.2 mg/kg; in the data set with Mus musculus [3], 0.98 mg/kg.

For `O=C1CN=C(c2ccccc2)c2cc([N+](=O)[O-])ccc2N1` [NITRAZEPAM], the ED50 in the data set on Mus musculus [2] was 4.25 mg/kg; in the data set with Mus musculus [3] it was 0.23 mg/kg.

The compound `CN(C(=O)CNC(=O)c1ccccc1)c1ccc(Cl)cc1C(=O)c1ccccc1` showed a median lethal dose (LD50) in data set [1] above 1000 mg/kg. For the same compound, the ED50 is above 100 mg/kg in the data set on Mus musculus [2] and 7.6 mg/kg in the data set with Mus musculus [3].

With `CC(=O)NCC(=O)N(C)c1ccc(Cl)cc1C(=O)c1ccccc1Cl`, in data set [1], the median lethal dose (LD50) was above 1000 mg/kg. In addition, the results for the ED50 in the data set with Mus musculus [2] and in the data set with Mus musculus [3] were 58 mg/kg and 2.3 mg/kg, respectively.

Regarding `CCCCCCCCCCCCCCCC(=O)NCC(=O)N(C)c1ccc(Cl)cc1C(=O)c1ccccc1Cl`, the LD50 in data set [4] was above 1000 mg/kg. The ED50 with Mus musculus [2] and with Mus musculus [3] was above 100 mg/kg each time.

`CN(C(=O)CNC(=O)CN1CCN(c2ccccc2)CC1)c1ccc(Cl)cc1C(=O)c1ccccc1Cl`: the LD50 in data set [1] was above 1000 mg/kg. Moreover, the ED50 is above 100 mg/kg in the data set on Mus musculus [2] and 75 mg/kg in the data set on Mus musculus [3].

As for `CN(C(=O)CNC(=O)CN)c1ccc([N+](=O)[O-])cc1C(=O)c1ccccc1Cl`, the results for the ED50 in the data set on Mus musculus [5] and in the data set with Mus musculus [2] were 0.32 mg/kg and 10 mg/kg, respectively.

Turning to `CC(NC(=O)CN)C(=O)N(C)c1ccc(Cl)cc1C(=O)c1ccccc1Cl` (stereo not given), in data set [1], the 50% lethal dose (LD50) was found to be 750 mg/kg. Moreover, the ED50 turned out to be 8.5 mg/kg in the data set with Mus musculus [2] and 0.47 mg/kg in the data set with Mus musculus [3].

In turn, `CN1CCN(CC(=O)NCC(=O)N(C)c2ccc(Cl)cc2C(=O)c2ccccc2Cl)CC1` yielded an LD50 in data set [1] above 1000 mg/kg. Besides, the 50% effective dose (ED50) in the data set with Mus musculus [2] is above 100 mg/kg; in the data set with Mus musculus [3] it was 59 mg/kg.

`CN(C(=O)CNC(=O)CN1CCCCC1)c1ccc(Cl)cc1C(=O)c1ccccc1Cl` returned a median lethal dose (LD50) in data set [1] above 1000 mg/kg. Also, the ED50 in the data set with Mus musculus [2] is above 100 mg/kg; in the data set with Mus musculus [3], 7.5 mg/kg.

`CN(C(=O)CNC(=O)CNCCc1ccccc1)c1ccc(Cl)cc1C(=O)c1ccccc1Cl` gave a 50% lethal dose (LD50) in data set [1] above 1000 mg/kg. The 50% effective dose (ED50) stood at 86 mg/kg with Mus musculus [2] and 1.6 mg/kg in the data set on Mus musculus [3].

In the case of `CN(C(=O)CNC(=O)CN)c1ccc(Cl)cc1C(=O)c1ccccc1Cl` [LORZAFONE ANHYDROUS], the LD50 in data set [1] was above 1000 mg/kg. For the same compound, the values for the 50% effective dose (ED50) with Mus musculus [2] and in the data set with Mus musculus [3] were 27.7 mg/kg and 0.58 mg/kg, respectively.

In data set [1], `CN(C(=O)CNC(=O)c1ccccc1)c1ccc(Cl)cc1C(=O)c1ccccc1Cl` displayed an LD50 above 1000 mg/kg. Further, the figures for the 50% effective dose (ED50) with Mus musculus [2] and in the data set on Mus musculus [3] were above 100 mg/kg and 2.9 mg/kg, respectively.

`NCC(=O)NCC(=O)Nc1ccc([N+](=O)[O-])cc1C(=O)c1ccccc1Cl`: the LD50 in data set [4] stood at 750 mg/kg. In addition, the 50% effective dose (ED50) in the data set with Mus musculus [2] is 63.9 mg/kg; in the data set on Mus musculus [3], 2.64 mg/kg.

In data set [1], `CCCCCCC(=O)NCC(=O)N(C)c1ccc(Cl)cc1C(=O)c1ccccc1Cl` gave a 50% lethal dose (LD50) above 1000 mg/kg. The 50% effective dose (ED50) was 70 mg/kg in the data set with Mus musculus [2] and 1.9 mg/kg with Mus musculus [3].

In data set [1], `CN(C)CC(=O)NCC(=O)N(C)c1ccc(Cl)cc1C(=O)c1ccccc1Cl` had an LD50 above 1000 mg/kg. Also, the ED50 in the data set on Mus musculus [2] came out at 26 mg/kg; in the data set with Mus musculus [3] it was 2.6 mg/kg.

`CCN(CC)CC(=O)NCC(=O)N(C)c1ccc(Cl)cc1C(=O)c1ccccc1Cl` came in with an LD50 in data set [1] above 1000 mg/kg. For the same compound, the ED50 in the data set on Mus musculus [2] came out at 34 mg/kg; in the data set on Mus musculus [3], 2.2 mg/kg.

The compound `CN(C(=O)CNC(=O)CN1CCOCC1)c1ccc(Cl)cc1C(=O)c1ccccc1Cl` registered an LD50 in data set [1] above 1000 mg/kg. Further, the ED50 with Mus musculus [2] is above 100 mg/kg; in the data set with Mus musculus [3], 14 mg/kg.

Take `CC(=O)NCC(=O)Nc1ccc(Cl)cc1C(=O)c1ccccc1`: the median lethal dose (LD50) in data set [1] was above 1000 mg/kg. In addition, the figures for the median effective dose (ED50) in the data set with Mus musculus [2] and in the data set with Mus musculus [3] were above 100 mg/kg and 37 mg/kg, respectively.

Turning to `CN(C(=O)CNC(=O)Cc1ccccc1)c1ccc(Cl)cc1C(=O)c1ccccc1Cl`, the LD50 in data set [1] is above 1000 mg/kg. In addition, the results for the median effective dose (ED50) in the data set on Mus musculus [2] and in the data set on Mus musculus [3] were above 100 mg/kg and 35 mg/kg, respectively.

In data set [1], `CNC1=Nc2ccc(Cl)cc2C(c2ccccc2)=[N+]([O-])C1` [CHLORDIAZEPOXIDE] displayed a median lethal dose (LD50) of 1080 mg/kg.

In data set [1], `NCC(=O)NCC(=O)Nc1ccc([N+](=O)[O-])cc1C(=O)c1ccccc1` had a 50% lethal dose (LD50) above 1000 mg/kg. Besides, the ED50 with Mus musculus [2] turned out to be 24.8 mg/kg; with Mus musculus [3], 4.82 mg/kg.

For `CN(C(=O)CNC(=O)CN)c1ccc([N+](=O)[O-])cc1C(=O)c1ccccc1`, the results for the median effective dose (ED50) in the data set on Mus musculus [5] and in the data set on Mus musculus [2] were 0.28 mg/kg and 2.94 mg/kg, respectively.

`CC(=O)NCC(=O)Nc1ccc(Cl)cc1C(=O)c1ccccc1Cl` returned an LD50 in data set [1] above 1000 mg/kg. Besides, the 50% effective dose (ED50) in the data set on Mus musculus [2] and in the data set on Mus musculus [3] was above 100 mg/kg in each case.

Take `CC(C)NCC(=O)NCC(=O)N(C)c1ccc(Cl)cc1C(=O)c1ccccc1Cl`: the LD50 in data set [1] was found to be 750 mg/kg. Also, the ED50 with Mus musculus [2] is 13 mg/kg; with Mus musculus [3], 1 mg/kg.

With `CN(C(=O)CNC(=O)CN1CCC(O)(c2ccc(Cl)cc2)CC1)c1ccc(Cl)cc1C(=O)c1ccccc1Cl`, in data set [1], the LD50 was above 1000 mg/kg. Also, the figures for the 50% effective dose (ED50) in the data set on Mus musculus [2] and with Mus musculus [3] were above 100 mg/kg and 27 mg/kg, respectively.

In turn, `CCC(=O)NCC(=O)N(C)c1ccc(Cl)cc1C(=O)c1ccccc1Cl` showed an LD50 in data set [1] above 1000 mg/kg. Besides, the results for the 50% effective dose (ED50) in the data set with Mus musculus [2] and in the data set on Mus musculus [3] were 36 mg/kg and 1.4 mg/kg, respectively.

Consider `CNCC(=O)NCC(=O)N(C)c1ccc(Cl)cc1C(=O)c1ccccc1Cl`, for which the LD50 in data set [1] was above 1000 mg/kg. The 50% effective dose (ED50) in the data set with Mus musculus [5] was determined as 1.55 mg/kg.

The compound `CCCCCC(=O)NCC(=O)N(C)c1ccc(Cl)cc1C(=O)c1ccccc1Cl` came in with an LD50 in data set [1] above 1000 mg/kg. Moreover, the results for the ED50 in the data set with Mus musculus [2] and with Mus musculus [3] were 90 mg/kg and 1.9 mg/kg, respectively.

`CCCCC(=O)NCC(=O)N(C)c1ccc(Cl)cc1C(=O)c1ccccc1Cl` displayed an LD50 in data set [1] above 1000 mg/kg. For the same compound, the results for the ED50 in the data set with Mus musculus [2] and in the data set on Mus musculus [3] were 90 mg/kg and 1.3 mg/kg, respectively.

In data set [1], `NC(C(=O)NCC(=O)Nc1ccc(Cl)cc1C(=O)c1ccccc1)c1ccccc1` (stereo not given) registered an LD50 above 1000 mg/kg. For the same compound, the ED50 in the data set with Mus musculus [2] was above 100 mg/kg; in the data set on Mus musculus [3], 28 mg/kg.

On to `CC(C)C(=O)NCC(=O)N(C)c1ccc(Cl)cc1C(=O)c1ccccc1Cl`, for which, in data set [1], the LD50 is above 1000 mg/kg. Also, the results for the ED50 in the data set on Mus musculus [2] and in the data set with Mus musculus [3] were above 100 mg/kg and 6 mg/kg, respectively.

A word on the LD50: it is the dose at which mortality reaches 50%. In general, ED50 refers to the dose that gives a 50% effect, or the effect in half of the subjects.
